# Reference: ChEMBL document CHEMBL1154067, “Antiviral and cytotoxic activities of aminoarylazo compounds and aryltriazene derivatives” (Bioorg Med Chem, 2009)
# pEC50: −log10 of the molar value. Calls of active or inactive are those of the source.
# Columns and labels:
# MT4 = assay: Cytotoxicity against human MT4 cells after 96 hrs by MTT assay; type: cell-based; conditions: mt4, 96 h
# In short: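 Exponentially growing mock-infected MT-4 seeded at 1 × 10^5 cells/mL in RPMI-1640 with 10% FCS, penicillin and streptomycin. Incubated with or without serial compound dilutions at 37 °C, 5% CO2. Viability by MTT after 96 h. CC50 = concentration reducing viability 50%.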
# [1] = Cytotoxicity against MDBK cells after 48 to 96 hrs by MTT assay; type: cell-based, Bos taurus; conditions: cattle, mdbk
# In short: (§1)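 Mock-infected cells in maintenance medium, MDBK at 6 × 10^5 and BHK at 1 × 10^6 cells/mL initial density, with or without serial compound dilutions. Run in parallel with antiviral assays. Viability by MTT after 48–96 h at 37 °C, 5% CO2. CC50 = concentration reducing viability 50%.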
# [2] = system: Bovine viral diarrhea virus 1; assay: Antiviral activity against Bovine viral diarrhea virus infected in MDBK cells assessed as inhibition of virus-induced cytopathicity after 3 to 4 days by MTT assay; type: functional, organism-based; conditions: Bovine viral diarrhea virus isolates and strains
# Yellow fever virus = assay: Antiviral activity against Yellow fever virus infected in BHK-21 cells assessed as inhibition of virus-induced cytopathicity after 3 to 4 days by MTT assay; type: functional, organism-based
# [3] = system: Mammalian orthoreovirus 1; assay: Antiviral activity against Reovirus-1 infected in BHK-21 cells assessed as inhibition of virus-induced cytopathicity after 3 to 4 days by MTT assay; type: functional, organism-based; conditions: Mammalian orthoreovirus 1, BHK-21
# In short: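 BHK-21 cells seeded at 5 × 10^4 cells/well, grown overnight to confluent monolayers at 37 °C in 5% CO2, then infected at m.o.i. 0.01 in serum-free medium. One hour later, MEM Earle's with 1% final inactivated FCS added, with or without serial compound dilutions. Viability read by MTT after 3–4 days at 37 °C. EC50 is the concentration giving 50% protection from cytopathogenicity.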
# Vero = assay: Cytotoxicity against african green monkey Vero 76 cells by crystal violet staining; type: cell-based; conditions: chlorocebus sabaeus, vero
# In short: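 Mock-infected Vero 76 seeded at 4 × 10^5 cells/mL, run in parallel with plaque assays, with or without serial compound dilutions. Cell number of monolayers determined by crystal violet staining. CC50 = concentration reducing viable cell number 50%.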
# Coxsackievirus B2 = assay: Antiviral activity against Coxsackie virus type B2 virus infected in african green monkey Vero-76 cells after 3 days by plaque reduction assay; type: functional, organism-based; conditions: Enterovirus B, Vero 76, 72 h
# In short: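 Vero 76 cells seeded at 2 × 10^5 cells/well, grown overnight to confluence at 37 °C in 5% CO2, then infected at 50–100 PFU/well. Unadsorbed virus removed. Overlay of DMEM with 1% inactivated FCS and 0.75% methylcellulose, with or without serial compound dilutions. After 3 days at 37 °C, fixed and stained with crystal violet in PBS/50% ethanol; plaques counted. EC50 is the concentration reducing plaque number by 50%.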
# [4] = system: Respiratory syncytial virus; assay: Antiviral activity against Respiratory syncytial virus A2 infected in Vero-76 cells after 5 days by plaque reduction assay; type: functional, organism-based; conditions: human respiratory syncytial virus, A2, Vero 76, 120 h
# Human alphaherpesvirus 1 = assay: Antiviral activity against HSV1 infected in Vero-76 cells after 3 days by plaque reduction assay; type: functional, organism-based; conditions: Human alphaherpesvirus 1, Vero 76, 72 h
# [5] = Cytotoxicity against hamster BHK21 cells assessed as reduction in cell viability after 48 to 96 hrs by MTT assay; type: cell-based, Mesocricetus auratus, BHK-21; conditions: bhk-21; in short: as §1
# Poliovirus 1 = assay: Antiviral activity against Human poliovirus 1 strain Sabin after 2 days by plaque reduction assay; type: functional; conditions: for pEC50: Enterovirus C, 48 h
# [6] = system: Human immunodeficiency virus 1; assay: Antiviral activity against HIV1 infected in human MT4 cells assessed as inhibition of virus-induced cytopathicity after 4 days by MTT assay; type: functional, organism-based
# [7] = system: Vesicular stomatitis virus; assay: Antiviral activity against Vesicular stomatitis virus after 2 days by plaque reduction assay; type: functional, organism-based
# Vaccinia virus = assay: Antiviral activity against Vaccinia virus after 3 days by plaque reduction assay; type: functional, organism-based; conditions: Orthopoxvirus vaccinia
Structure (SMILES),CC50 (MT4) [µM],CC50 [1] [µM],pEC50 [2],pEC50 (Yellow fever virus),pEC50 [3],CC50 (Vero) [µM],pEC50 (Coxsackievirus B2),pEC50 [4],pEC50 (Human alphaherpesvirus 1),CC50 [5] [µM],pEC50 (Poliovirus 1),inhibition [6],Activity [7],Activity (Vaccinia virus),Activity (Poliovirus 1)
CN(Cc1ccccc1)/N=N/c1ccccc1,≥ 100,> 100,< 4.00,< 4.00,< 4.00,≥ 100,< 4.00,< 4.00,< 4.00,> 100,< 4.00,inactive,inactive,inactive,
FC(F)(F)c1cccc(N(C[C@@H]2CCCN3CCCC[C@H]23)/N=N/c2ccccc2)c1,17,22,< 4.66,4.64,< 4.40,75,< 4.12,< 4.12,< 4.12,40,< 4.12,inactive,inactive,inactive,
Cc1c(/N=N/c2ccccc2)ccc(NC[C@@H]2CCCN3CCCC[C@H]23)c1C,31,48,5.60,5.05,< 4.33,60,< 4.22,< 4.22,< 4.22,47,,inactive,inactive,inactive,inactive
Fc1ccc(F)c(/N=N/Nc2cc(F)ccc2F)c1,≥ 100,> 100,< 4.00,< 4.00,< 4.00,≥ 100,4.30,5.10,< 4.00,> 100,< 4.00,inactive,inactive,inactive,
c1ccc(CN/N=N/c2ccccc2)cc1,42,> 100,< 4.00,< 4.00,< 4.00,100,< 4.00,< 4.00,< 4.00,> 100,< 4.00,inactive,inactive,inactive,
Cc1c(/N=N/c2cccc(C(F)(F)F)c2)ccc(NC[C@@H]2CCCN3CCCC[C@H]23)c1C,77,52,5.15,< 4.00,< 4.00,80,< 4.10,< 4.10,< 4.10,≥ 100,,inactive,inactive,inactive,inactive
O=[N+]([O-])c1cccc(/N=N/Nc2cccc([N+](=O)[O-])c2)c1,> 100,> 100,< 4.00,< 4.00,< 4.00,> 100,< 4.00,< 4.00,< 4.00,> 100,< 4.00,inactive,inactive,inactive,
CN(C)CCCN(/N=N/c1cc(F)ccc1F)c1cccc(C(F)(F)F)c1,16,> 100,4.05,< 4.27,< 4.27,30,< 4.52,< 4.52,< 4.52,54,< 4.52,inactive,inactive,inactive,
Fc1ccc(F)c(/N=N/Nc2ccccc2)c1,100,> 100,< 4.00,< 4.00,< 4.00,80,4.92,5.00,4.26,> 100,< 4.10,inactive,inactive,inactive,
CN(/N=N/c1cccc([N+](=O)[O-])c1)c1ccccc1,> 100,82,< 4.09,< 4.00,4.48,> 100,< 4.00,4.82,< 4.00,> 100,4.54,inactive,inactive,inactive,
FC(F)(F)c1cccc(/N=N/c2ccc(NC[C@@H]3CCCN4CCCC[C@H]34)c3c2CCCC3)c1,15,30,5.15,< 4.85,< 4.85,50,< 4.30,< 4.30,< 4.30,14,,inactive,inactive,inactive,inactive
CN(/N=N/c1ccccc1)c1ccccc1,55,> 100,< 4.00,< 4.00,< 4.00,50,< 4.30,4.70,< 4.30,> 100,< 4.30,inactive,inactive,inactive,
CN(C)CCCN(/N=N/c1ccccc1)c1ccccc1,33,95,≤ 4.02,< 4.30,< 4.30,35,5.22,< 4.46,4.92,50,< 4.46,inactive,inactive,inactive,
CN(C)CCCN(/N=N/c1c(F)cccc1F)c1ccccc1,23,45,< 4.35,4.70,< 4.28,25,5.05,≤ 4.60,4.92,52,< 4.60,inactive,inactive,inactive,
Cc1ccc(/N=N/N(CCCN(C)C)c2ccccc2)cc1,18,> 100,< 4.00,< 4.00,< 4.00,100,< 4.00,< 4.00,< 4.00,> 100,< 4.00,inactive,inactive,inactive,
O=[N+]([O-])c1cccc(/N=N/Nc2ccccc2)c1,40,94,4.72,< 4.42,< 4.42,33,< 4.48,< 4.48,< 4.48,38,< 4.48,inactive,inactive,inactive,
CN(C)CCCNc1ccc(/N=N/c2ccc([N+](=O)[O-])cc2)cc1,19,> 100,< 4.00,< 4.00,< 4.00,60,< 4.22,< 4.22,< 4.22,> 100,,inactive,inactive,inactive,inactive
CN(C)CCCN(/N=N/c1cc(F)ccc1F)c1ccccc1,13,25,< 4.60,< 4.60,< 4.60,7,< 5.15,< 5.15,< 5.15,25,< 5.15,inactive,inactive,inactive,
